The values below come from ChEMBL document CHEMBL1152809, “Structure-activity relationships of orotidine-5'-monophosphate decarboxylase inhibitors as anticancer agents” (J Med Chem, 2009).

Calls of active or inactive are those of the source. The calls are words filed in the database; no cut-off is given here. Bounds are passed on as bounds.

The target in data set [1] is Orotidine 5'-phosphate decarboxylase (Methanobacterium thermoautotrophicum, UniProt O26232). Description: Reversible inhibition of Methanobacterium thermoautotrophicum ODCase. Further details: species or system Methanothermobacter thermautotrophicus. An outline of the steps:
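Inhibitor levels span 0-1.0 µM up to 0-4.0 mM depending on compound. Rates from heat flow fitted to a competitive model for Ki; experiments in triplicate.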

The target in data set [2] is T1, Uridine 5'-monophosphate synthase (Homo sapiens) (UniProt P11172).
T1 sequence (whole entry): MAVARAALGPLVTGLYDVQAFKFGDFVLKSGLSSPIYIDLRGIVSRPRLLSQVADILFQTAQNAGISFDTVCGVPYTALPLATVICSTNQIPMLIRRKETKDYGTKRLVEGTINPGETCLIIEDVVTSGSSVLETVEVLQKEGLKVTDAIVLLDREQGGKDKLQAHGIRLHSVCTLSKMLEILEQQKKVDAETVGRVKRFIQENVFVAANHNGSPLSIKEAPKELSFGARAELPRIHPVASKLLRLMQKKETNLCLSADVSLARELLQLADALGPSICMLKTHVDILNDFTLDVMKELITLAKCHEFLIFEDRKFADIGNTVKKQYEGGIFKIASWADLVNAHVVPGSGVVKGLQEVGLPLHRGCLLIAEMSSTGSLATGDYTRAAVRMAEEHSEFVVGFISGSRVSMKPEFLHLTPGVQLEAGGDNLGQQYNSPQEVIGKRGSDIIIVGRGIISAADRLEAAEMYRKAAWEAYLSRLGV
As to the kind of experiment: (§1) Irreversible inhibition of human ODCase.

For data set [3], the target named is T2, Uridine 5'-monophosphate synthase (Homo sapiens, UniProt P11172).
T2 sequence (P11172 whole entry): T1 sequence (whole entry)
Described as §1.

The nature of data set [4]: Antitumor activity against human OCI-My 2 cells after 3 days by WST1 assay. It is filed as functional, cell-based. The conditions noted are these: 72 h. An outline of the steps: (§2)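 Cell lines grown in Iscove's MDM with 5% FCS, 50 µM 2-mercaptoethanol, penicillin and streptomycin; suspension lines kept at 0.5-1.5 × 10^6 cells/mL, adherent lines subconfluent. Cells seeded in triplicate at 10^4 cells/100 µL. Compounds were dissolved in water and added immediately at 0 to 100 µM final. WST.1 read at 440 nm on day 3; IC50 taken from OD versus concentration plots.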
(Formazan colour is commonly taken as a measure of viable cells.)

The next data set relates to MCF7. Description: Antitumor activity against human MCF7 cells after 3 days by WST1 assay. In kind it is functional, cell-based. The conditions noted are these: MCF7, 72 h. The gist of the method: as §2
Another data set concerns Hs-578T. Description: Antitumor activity against human Hs 578T cells up to 4 uM after 3 days by WST1 assay. It is filed as functional, cell-based. The gist of the method:
as §2

Data set [5] can be described thus: Cytotoxicity against human CCD-967 cells up to 4 uM after 3 days by WST1 assay. In kind it is cell-based. The conditions noted are these: ccd-967, 72 h. An outline of the steps: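 Cells grown in Iscove's MDM with 5% FCS, 50 µM 2-mercaptoethanol and antibiotics, kept subconfluent if adherent. Seeded in triplicate at 10^4 cells/100 µL with compounds (in water) added at once, 0 to 100 µM final. WST.1 formazan read at 440 nm on day 3; IC50 from OD versus concentration.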

A short description of data set [6]: Antitumor activity against human LOX cells after 3 days by WST1 assay. It is filed as functional, cell-based. Conditions: 72 h. The gist of the method:
as §2

A further data set concerns PBMC. Description: Cytotoxicity against human PBMC cells by WST1 assay. In kind it is cell-based. An outline of the steps: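 Donor PBMCs isolated on Ficoll-Hypaque from blood diluted 1:1 in PBS, washed twice in PBS and stimulated with 3 µg/mL concanavalin A. Seeded in triplicate at 10^5 cells/100 µL; compounds in water added immediately, 0-100 µM final. WST.1 absorbance at 440 nm on day 3; IC50 from OD versus concentration plots.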

In a further data set the test system is OCI-AML2. As to the kind of experiment: Antitumor activity against human OCI-AML2 cells after 3 days by WST1 assay. Conditions: OCI-AML2, 72 h. In kind it is functional, cell-based. The gist of the method:
as §2

In the next data set the test system is T47D. Description: Antitumor activity against human T47D cells up to 4 uM after 3 days by WST1 assay. It is filed as functional, cell-based. An outline of the steps:
as §2

Data set [7] can be described thus: Antitumor activity against human SKW3 cells after 3 days by WST1 assay. It is filed as functional, cell-based. Conditions: SKW3, 72 h. The gist of the method: as §2
A short description of data set [8]: Antitumor activity against human MDA468 cells after 3 days by WST1 assay. In kind it is functional, cell-based. Conditions: MDA-MB-468, 72 h. The gist of the method: as §2
The nature of data set [9]: Antitumor activity against human OCI-AML1 cells after 3 days by WST1 assay. The conditions noted are these: ML1, 72 h. It is filed as functional, cell-based. An outline of the steps: as §2
In another data set the test system is SNB-19. Description: Antitumor activity against human SNB19 cells up to 4 uM after 3 days by WST1 assay. In kind it is functional, cell-based. An outline of the steps: as §2
The species named for a further data set is Homo sapiens. As to the kind of experiment: Induction of apoptosis in human OCI-My 2 cells 4 uM by […]/propidium iodide staining assay. It is filed as functional, cell-based. The gist of the method: (§3)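 Cells seeded in duplicate at 10^5 cells/mL; inhibitors added straight after seeding at 4 µM final, water in control wells. Cells harvested every 24 h, washed in PBS, stained with Annexin V/propidium iodide (1:200) and analysed by FACS; apoptotic cells scored as Annexin V+/PI-, necrotic as Annexin V+/PI+.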

A further data set has as its system SKW3. As to the kind of experiment: Induction of apoptosis in human SKW3 cells at 4 uM by annexin V/propidium iodide staining assay.
Another data set has as its system OCI-Ly7. As to the kind of experiment: Induction of apoptosis in human OCI-LY7 cells 4 uM by […]/propidium iodide staining assay. In kind it is functional, cell-based. The gist of the method:
as §3

The next data set deals with OVCAR-4. As to the kind of experiment: Antitumor activity against human OVCAR4 cells after 3 days by WST1 assay. It is filed as functional, cell-based. Conditions: OVCAR-4, 72 h. The gist of the method:
as §2

A short description of data set [10]: Antitumor activity against human OCI-LY7 cells after 3 days by WST1 assay. It is filed as functional, cell-based. The conditions noted are these: OCI-Ly7, 72 h. The gist of the method: as §2
Another data set relates to ML1. As to the kind of experiment: Induction of apoptosis in human OCI-AML1 cells by […]/propidium iodide staining assay. In kind it is functional, cell-based. The gist of the method: as §3
The subject of another data set is COLO 205. As to the kind of experiment: Antitumor activity against human COLO205 cells after 3 days by WST1 assay. In kind it is functional, cell-based. The conditions noted are these: COLO 205, 72 h. The gist of the method: as §2
Data set [11] deals with T2, Uridine 5'-monophosphate synthase. Description: Reversible inhibition of human ODCase. An outline of the steps: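 Human ODCase at 60 nM in 50 mM Tris, 1 mM DTT, assayed by ITC at 37 °C. Enzyme mixed with inhibitor (stocks in 50 mM Tris pH 7.5) and the reaction started with OMP, 15 or 20 µM final. Inhibitor ranges from 0-1.0 µM up to 0-500 µM. Ki from direct fit of decarboxylation rates; triplicates.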

In data set [12] the test system is Methanothermobacter thermautotrophicus. As to the kind of experiment: (§4) Irreversible inhibition of Methanobacterium thermoautotrophicum ODCase.
Data set [13] can be described thus: as §4. Further details: species or system Methanothermobacter thermautotrophicus.

Chain of Orotidine 5'-phosphate decarboxylase (O26232 whole entry): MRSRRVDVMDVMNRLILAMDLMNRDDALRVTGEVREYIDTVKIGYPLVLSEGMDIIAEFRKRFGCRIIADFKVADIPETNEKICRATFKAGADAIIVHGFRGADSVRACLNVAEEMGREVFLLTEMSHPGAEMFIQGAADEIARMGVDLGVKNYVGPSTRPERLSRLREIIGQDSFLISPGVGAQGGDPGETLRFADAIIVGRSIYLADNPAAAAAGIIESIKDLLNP

For the compound `[N-]=[N+]=Nc1c(F)c(=O)[nH]c(=O)n1[C@@H]1O[C@H](COP(=O)(O)O)[C@@H](O)[C@H]1O`, the Ki in data set [1] is 0.36 µM; in data set [3], 18.2 µM. Moreover, the Kinact in data set [2] worked out at 41 h⁻¹.
For orientation: IC50 means the concentration needed to halve the response being measured. A high value points to weaker potency in that assay. With `Nc1c(F)c(=O)[nH]c(=O)n1[C@@H]1O[C@H](CO)[C@@H](O)[C@H]1O`, the IC50 was 0.9 µM in [4]; 1.4 µM with MCF7; 3.4 µM in data set [6]; above 10 µM in the data set on PBMC; 0.9 µM with OCI-AML2; 0.6 µM in data set [7]. Also, the IC50 in data set [8] is 2.6 µM; in data set [9], 0.7 µM; with OVCAR-4, 2 µM; in data set [10], 1.3 µM; in the data set with COLO 205 it was 3.3 µM. For the same compound, the result with Hs-578T, in the data set with T47D and in the data set with SNB-19 was inactive. Further, the Activity entry in [5] was “Not Active”. Moreover, the outcome in the data set listed under Homo sapiens, with SKW3, in the data set with OCI-Ly7 and with ML1 was Active.
Turning to `CCc1c(F)c(=O)[nH]c(=O)n1[C@@H]1O[C@H](COP(=O)(O)O)[C@@H](O)[C@H]1O`, the Ki in data set [11] worked out at 0.35 µM; in data set [1], 29 µM.
For the compound `[N-]=[N+]=Nc1cc(=O)[nH]c(=O)n1[C@@H]1O[C@H](COP(=O)(O)O)[C@@H](O)[C@H]1O`, the Kinact in [12] turned out to be 61.2 h⁻¹. Moreover, the Ki in [13] stood at 0.6 µM; in data set [1], 0.2 µM.
`O=c1[nH]c(=O)n([C@@H]2O[C@H](COP(=O)(O)O)[C@@H](O)[C@H]2O)c(I)c1F` had a Kinact in data set [2] of 158 h⁻¹. This compound returned a Ki in data set [3] of 1.1 µM.
For `[N-]=[N+]=Nc1c(F)c(=O)[nH]c(=O)n1[C@@H]1O[C@H](CO)[C@@H](O)[C@H]1O`, the concentration for half-maximal inhibition (IC50) was 0.6 µM in [4]; 1 µM with MCF7; 2.3 µM in data set [6]; above 10 µM in the data set on PBMC; 0.7 µM in the data set on OCI-AML2; 0.4 µM in [7]. Besides, the concentration for half-maximal inhibition (IC50) in [8] turned out to be 1.8 µM; in [9] it was 0.6 µM; in the data set with OVCAR-4, 1.5 µM; in data set [10] it was 0.7 µM; in the data set on COLO 205, 3.8 µM. Further, the result in the data set with Hs-578T, in the data set with T47D and in the data set on SNB-19 was inactive. Also, in data set [5], the Activity entry was “Not Active”. Moreover, the outcome in the data set filed under Homo sapiens, with SKW3, in the data set on OCI-Ly7 and with ML1 was Active.
Turning to `O=c1[nH]c(=O)n([C@@H]2O[C@H](COP(=O)(O)O)[C@@H](O)[C@H]2O)cc1F`, the Ki in data set [11] is 98 µM; in data set [1], 645 µM.
As to `Nc1c(F)c(=O)[nH]c(=O)n1[C@@H]1O[C@H](COP(=O)(O)O)[C@@H](O)[C@H]1O`, the Ki was found to be 16.6 µM in data set [11] and 11.4 µM in [1].
